# Test results: article PMC4042847 (Journal of the American Chemical Society, 2013)
# Key:
# [1] = Spontaneous hydrolysis followed by UV difference spectroscopy; assay type: physicochemical; settings: 3.5 μM in 10 mM PBS, pH 7.4
# OXA-24 β-lactamase = OXA-24 β-lactamase (Acinetobacter baumannii, UniProt Q8RLA6); experiment: IC50 and turnover number with nitrocefin; assay type: biochemical
# TEM-2 β-lactamase = settings: cited from earlier work
# PDC-3 β-lactamase = PDC-3 β-lactamase (Pseudomonas aeruginosa, UniProt P24735, T105A); experiment: IC50 and turnover number with nitrocefin; assay type: biochemical
# SHV-1 β-lactamase = SHV-1 β-lactamase (Klebsiella pneumoniae, UniProt P0AD64); experiment: Steady-state inhibition kinetics with nitrocefin as indicator substrate; assay type: biochemical; settings: for kobs react 30min: after a 30 min incubation of 1:90 enzyme:inhibitor ratio; for tn (24h): inhibitor:enzyme ratio decreasing activity by 95% after 24 h incubation
# ADC-7 β-lactamase = experiment: IC50, turnover number and timed inactivation with nitrocefin; assay type: biochemical
# Outline: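 Enzyme in 10 mM phosphate-buffered saline, pH 7.4, read by diode-array spectrophotometry with nitrocefin (Δε482 = 17,400 M−1cm−1) at 100 μM. IC50: initial velocities after 5 min enzyme–inhibitor pre-incubation. tn: 24 h incubation with increasing inhibitor, then residual activity assayed. Timed inactivation: I:E ratio set from tn; steady-state velocities at set time points over 45 min.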
Molecule,spontaneous rate of hydrolysis [1] [µM/s],pseudo first order rate constant of spontaneous hydrolysis ([1]; absorbance at 228 nm) [s⁻¹],IC50 (OXA-24 β-lactamase) [nM],inhibition of TEM-2 β-lactamase in words (TEM-2 β-lactamase),IC50 (PDC-3 β-lactamase) [nM],IC50 in words (PDC-3 β-lactamase),IC50 higher than clavulanate (SHV-1 β-lactamase; SHV-1) [fold],IC50 higher than tazobactam (SHV-1 β-lactamase; SHV-1) [fold],Ki greater than tazobactam and clavulanate (SHV-1 β-lactamase; SHV-1),kobs react lower than clavulanate (SHV-1 β-lactamase; SHV-1),kobs react lower than tazobactam (SHV-1 β-lactamase; SHV-1) [fold],"Ki (SHV-1 β-lactamase; SHV-1, Kiapp corrected for nitrocefin affinity (Km = 20 μM)) [nM]","IC50 (SHV-1 β-lactamase; SHV-1, NCF 100 μM, 5 min pre-incubation of enzyme with inhibitor) [nM]",kobs react 30min (SHV-1 β-lactamase; SHV-1) [s⁻¹],tn (24h) (SHV-1 β-lactamase; SHV-1),"inactivation of SHV-1 in timed inactivation (SHV-1 β-lactamase; […] nM SHV-1 with 980 nM DCM-1-10 (I:E = 7:1), within 45 min) [%]","timed inactivation of ADC-7 in words (ADC-7 β-lactamase; 100 nM ADC-7 with 4.5 μM DCM-1-10, I:E of 45:1)",IC50 (ADC-7 β-lactamase; ADC-7) [nM],IC50 in words (ADC-7 β-lactamase; ADC-7),"KI (SHV-1 β-lactamase; SHV-1, from fit of kobs versus inhibitor concentration) [nM]"
7-(tert-butoxycarbonyl)methylidenecephalosporin sulfone [DCM-1-10],0.0002,3e-05,> 100000,potent and specific inhibition,740 ± 80,submicromolar,4,27,about 166 fold,at least 333 fold,67,> 20000,800 ± 100,0.0006 ± 0.0001,7,95,rapid compared to SHV-1,130 ± 10,submicromolar,–
"O=C(O)[C@H]1/C(=C/CO)O[C@@H]2CC(=O)N21 [Clavulanate, clavulanic acid, reference compound]",–,–,–,–,–,–,–,–,–,–,–,–,–,> 0.2,40,–,–,–,–,2600 ± 300
"C[C@]1(Cn2ccnn2)[C@H](C(=O)O)N2C(=O)C[C@H]2S1(=O)=O [Tazobactam, tazobactam, reference compound]",–,–,–,–,–,–,–,–,–,–,–,–,–,0.040 ± 0.001,5,–,–,–,–,–
